From ChEMBL document CHEMBL4428069, “Parallel inhibition of amino acid efflux and growth of erythrocytic Plasmodium falciparum by mefloquine and non-piperidine analogs: Implication for the mechanism of antimalarial action” (Bioorg Med Chem Lett, 2016) come the findings set out here.

In general, IC50 refers to the concentration at which inhibition is half-maximal. By IC90 is commonly meant the point of the concentration-response curve where the effect stands at 90%. In general, inhibition refers to how much of the control response was suppressed.

Active and inactive are the calls of the source. No cut-off for these calls is given here.

Test [1] deals with Plasmodium falciparum. Put plainly: Antimalarial activity against chloroquine/mefloquine-sensitive Plasmodium falciparum 3D7 infected-erythrocytes assessed as parasite growth inhibition after 48 to 54 hrs by SYBR green 1-based replication method. The format is functional, organism-based. Summed up: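 Chloroquine- and mefloquine-sensitive 3D7 strain; growth inhibition measured with a SYBR Green I-based replication assay. IC50 reported as mean and standard deviation of three independent experiments.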

In test [2] the test system is Plasmodium falciparum. The experiment in a line: Antimalarial activity against trophozoite stage of Plasmodium falciparum 3D7 infected-erythrocytes assessed as reduction in Leu efflux after 4 hrs by UPLC method. The format is functional, organism-based. Conditions: 3D7, 4 h. Summed up: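 Trophozoite-stage 3D7-infected erythrocytes at 2% hematocrit and 10% parasitemia, cultured in medium lacking Leu and Val with D-norvaline as internal standard. Full concentration–response up to 1000 nM with a 4 h endpoint. Leu in the recovered conditioned medium quantified by UPLC (AccQ-Tag). Mean and standard deviation of three independent experiments.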

Test [3] relates to Plasmodium falciparum. Put plainly: Antimalarial activity against chloroquine-resistant, mefloquine-sensitive Plasmodium falciparum W2 assessed as parasite growth inhibition by [3H]hypoxanthine incorporation assay.
Test [4] relates to Plasmodium falciparum. Put plainly: Antimalarial activity against trophozoite stage of Plasmodium falciparum 3D7 infected-erythrocytes assessed as reduction in Leu efflux at 160 nM after 120 mins by UPLC method. The format is functional, organism-based. Summed up: (§1)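 Time course on 3D7-infected erythrocytes in medium lacking Leu and Val, with D-norvaline as internal standard. Exposure to 160 nM or DMSO, with conditioned medium sampled from 0 to 240 min. Leu in the medium measured by UPLC (AccQ-Tag), with a hyperbolic fit of the treated data. Points are the average of two technical replicates.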

The test system of test [5] is Plasmodium falciparum. The experiment in a line: Antimalarial activity against trophozoite stage of Plasmodium falciparum 3D7 infected-erythrocytes assessed as inhibition of Leu efflux at 160 nM after 60 mins by UPLC method. It is filed as functional. The conditions noted are these: 3D7, 4 h, in the assay text read “after 4 hrs” for “after 60 mins”. Summed up:
as §1

Test [6] deals with Plasmodium falciparum. The experiment in a line: Antimalarial activity against mefloquine-sensitive Plasmodium falciparum 3D7 infected-erythrocytes assessed as parasite growth inhibition after 48 hrs by sandwich ELISA. The format is functional. Conditions: 3D7, 48 h.

For the molecule `O=C1C(O)=C([C@H]2CC[C@H](c3ccc(Cl)cc3)CC2)C(=O)c2ccccc21` [ATOVAQUONE], the IC50 in the test on Plasmodium falciparum [1] is 0.6 nM; in the test with Plasmodium falciparum [2] it was > 1000 nM.
Consider `CC(C)NCC(O)c1cc(C(F)(F)F)nc2c(C(F)(F)F)cccc12` (stereo not given), for which the IC50 in the test with Plasmodium falciparum [1] worked out at 7.4 nM; in the test with Plasmodium falciparum [2] it was 14 nM. In the test on Plasmodium falciparum [3], the IC90 turned out to be 13 nM.
Turning to `CCCCNCC(O)c1cc(C(F)(F)F)nc2c(C(F)(F)F)cccc12` (stereo not given), the IC50 in the test on Plasmodium falciparum [1] is 4.9 nM; in the test on Plasmodium falciparum [2] it was 9 nM. For the same molecule, in the test with Plasmodium falciparum [3], the IC90 stood at 5 nM.
For `C#CCCNCC(O)c1cc(C(F)(F)F)nc2c(C(F)(F)F)cccc12` (stereo not given), the IC50 in the test on Plasmodium falciparum [1] came to 34 nM; with Plasmodium falciparum [2], 51 nM.
In the case of `CC1(C)N=C(N)N=C(N)N1OCCCOc1cc(Cl)c(Cl)cc1Cl`, the IC50 with Plasmodium falciparum [2] was > 1000 nM.
In the case of `OC(CNC1CCCCC1)c1cc(C(F)(F)F)nc2c(C(F)(F)F)cccc12` (stereo not given), the IC50 with Plasmodium falciparum [1] came out at 3.8 nM; in the test on Plasmodium falciparum [2], 9.7 nM. In the test with Plasmodium falciparum [3], the IC90 is 6 nM.
As to `C#CCNCC(O)c1cc(C(F)(F)F)nc2c(C(F)(F)F)cccc12` (stereo not given), the IC50 with Plasmodium falciparum [1] worked out at 110 nM; in the test on Plasmodium falciparum [2], 140 nM. In addition, in the test on Plasmodium falciparum [3], the IC90 is 1400 nM.
In the case of `CCCN(CCC)CC(O)c1cc(C(F)(F)F)nc2c(C(F)(F)F)cccc12` (stereo not given), the 50% inhibitory concentration (IC50) amounted to 4.7 nM in the test with Plasmodium falciparum [1] and 9.3 nM in the test on Plasmodium falciparum [2].
For `CCOCC(O)c1cc(C(F)(F)F)nc2c(C(F)(F)F)cccc12` (stereo not given), the IC50 with Plasmodium falciparum [1] and in the test on Plasmodium falciparum [2] was 22000 nM in each case.
Take `CCCCN(CCCN)CC(O)c1cc(C(F)(F)F)nc2c(C(F)(F)F)cccc12` (stereo not given): the IC50 with Plasmodium falciparum [1] was determined as 49 nM; in the test with Plasmodium falciparum [2], 180 nM.
As to `OC(CNC12CC3CC(CC(C3)C1)C2)c1cc(C(F)(F)F)nc2c(C(F)(F)F)cccc12` (stereo not given), the figures for the IC50 with Plasmodium falciparum [1] and in the test with Plasmodium falciparum [2] were 5.9 nM and 15 nM, respectively.
For `OC(CNCCC1CCCC1)c1cc(C(F)(F)F)nc2c(C(F)(F)F)cccc12` (stereo not given) the same measures were 120 nM and 210 nM.
Regarding `NCCCNCC(O)c1cc(C(F)(F)F)nc2c(C(F)(F)F)cccc12` (stereo not given), the IC50 is 1600 nM in the test with Plasmodium falciparum [1] and 5000 nM in the test with Plasmodium falciparum [2].
Consider `C#CCCN(CCCN)CC(O)c1cc(C(F)(F)F)nc2c(C(F)(F)F)cccc12` (stereo not given), for which the IC50 in the test with Plasmodium falciparum [1] is 140 nM; in the test with Plasmodium falciparum [2], 360 nM.
Regarding `CCCNCC(O)c1cc(C(F)(F)F)nc2c(C(F)(F)F)cccc12` (stereo not given), the IC50 came to 4.2 nM with Plasmodium falciparum [1] and 10 nM with Plasmodium falciparum [2]. In addition, the concentration for an effect of 90% (IC90) in the test on Plasmodium falciparum [3] amounted to 1 nM.
For `CN(C)CCNCC(O)c1cc(C(F)(F)F)nc2c(C(F)(F)F)cccc12` (stereo not given) the same measures were 240 nM, 320 nM and 1300 nM.
Regarding `O[C@@H](c1cc(C(F)(F)F)nc2c(C(F)(F)F)cccc12)[C@H]1CCCCN1` [(S,R)-MEFLOQUINE], the result with Plasmodium falciparum [4] was Active. In the test on Plasmodium falciparum [5], the inhibition at 0.16 µM amounted to 70%. The IC50 was determined as 9.1 nM with Plasmodium falciparum [1] and 22 nM with Plasmodium falciparum [2]. Also, the IC90 in the test on Plasmodium falciparum [6] was found to be 146 nM; in the test with Plasmodium falciparum [3], 16 nM.
Turning to `OC(CNCCc1ccccc1)c1cc(C(F)(F)F)nc2c(C(F)(F)F)cccc12` (stereo not given), the IC50 came to 8.5 nM in the test with Plasmodium falciparum [1] and 13 nM in the test with Plasmodium falciparum [2]. Besides, in the test on Plasmodium falciparum [3], the IC90 came out at 11 nM.
Taken in the same sequence, the figures for `OC(CNc1ccccc1)c1cc(C(F)(F)F)nc2c(C(F)(F)F)cccc12` (stereo not given) were 2000 nM, 2600 nM and 1200 nM.
For `CC(C)N(CC(O)c1cc(C(F)(F)F)nc2c(C(F)(F)F)cccc12)C(C)C` (stereo not given) the same measures were 350 nM, 590 nM and 12 nM.
As to `OCCNCC(O)c1cc(C(F)(F)F)nc2c(C(F)(F)F)cccc12` (stereo not given), the IC50 stood at 340 nM in the test with Plasmodium falciparum [1] and 500 nM with Plasmodium falciparum [2]. In addition, in the test on Plasmodium falciparum [3], the IC90 was 710 nM.
